ChEMBL document CHEMBL4177770, “Discovery of MK-6169, a Potent Pan-Genotype Hepatitis C Virus NS5A Inhibitor with Optimized Activity against Common Resistance-Associated Substitutions” (J Med Chem, 2018)
Residue numbers refer to the chain shown, from its start.

How the values were obtained:
[1] = Resistance ratio of EC90 for NS5A L28M/Y93H double mutant in HCV genotype 1b infected in HuH7 replicon cells to EC90 for NS5A in HCV genotype 1a infected in HuH7 replicon cells; format: cell-based
[2] = Cmax in Wistar Han rat at 300 mg/kg, po by LC/MS method; format: ADME, organism-based; parameters: dose 300 mg/kg, route oral; conditions: in vivo
How it was run: (§1)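 Single rising oral dose study in fed male Wistar Han rats, dosed PO in 10% TWEEN at the indicated doses. Plasma was obtained by centrifuging the blood, and compound levels were determined by LC/MS.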

[3] = target: T1, Nonstructural protein 5A (Hepatitis C virus) (UniProt Q5L478); test: Inhibition of NS5A M31V mutant in HCV genotype 2b infected in HuH7 replicon cells assessed as decrease in viral replication after 3 days by RT-PCR method; format: cell-based; conditions: Hepatitis C virus subtype 2b
T1 sequence (whole entry): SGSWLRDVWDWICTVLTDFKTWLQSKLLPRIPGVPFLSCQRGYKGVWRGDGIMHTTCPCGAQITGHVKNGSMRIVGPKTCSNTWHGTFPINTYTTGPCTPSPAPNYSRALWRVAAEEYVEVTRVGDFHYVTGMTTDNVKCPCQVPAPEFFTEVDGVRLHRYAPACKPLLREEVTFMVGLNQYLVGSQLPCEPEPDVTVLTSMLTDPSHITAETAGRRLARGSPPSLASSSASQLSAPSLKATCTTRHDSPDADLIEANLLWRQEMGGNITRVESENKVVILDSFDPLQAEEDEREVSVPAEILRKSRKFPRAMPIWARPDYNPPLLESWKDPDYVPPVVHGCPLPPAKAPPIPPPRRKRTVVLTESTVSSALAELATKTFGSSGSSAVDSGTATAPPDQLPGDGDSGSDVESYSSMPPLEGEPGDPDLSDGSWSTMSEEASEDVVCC

[4] = Resistance ratio of EC90 for NS5A in HCV genotype 3a infected in HuH7 replicon cells to EC90 for NS5A in HCV genotype 1a infected in HuH7 replicon cells; format: cell-based
[5] = MRT in Wistar Han rat at 100 mg/kg, po by LC/MS method; format: ADME, organism-based; conditions: in vivo; how it was run: as §1
[6] = system: Hepatitis C virus subtype 1a; test: Resistance ratio of EC90 for NS3 R155K mutant in HCV genotype 1a infected in HuH7 replicon cells to EC90 for NS5A in HCV genotype 1a infected in HuH7 replicon cells; format: cell-based
[7] = Resistance ratio of EC90 for NS5A L30H mutant in HCV genotype 4a infected in HuH7 replicon cells to EC90 for NS5A in HCV genotype 1a infected in HuH7 replicon cells; format: cell-based
[8] = target: T1, Nonstructural protein 5A (Hepatitis C virus); test: Inhibition of NS5A K24R mutant in HCV genotype 1a infected in HuH7 replicon cells assessed as decrease in viral replication after 3 days by RT-PCR method; format: cell-based; conditions: Hepatitis C virus subtype 1a
[9] = system: Hepatitis C virus subtype 1a; test: Resistance ratio of EC90 for NS5A K24R mutant in HCV genotype 1a infected in HuH7 replicon cells to EC90 for NS5A in HCV genotype 1a infected in HuH7 replicon cells; format: cell-based
[10] = system: T2, Nonstructural protein 5A (Hepatitis C virus), Q5L478 [Y93N]; test: Inhibition of NS5A Y93N mutant in HCV genotype 1a infected in HuH7 replicon cells assessed as decrease in viral replication after 3 days by RT-PCR method; format: cell-based; conditions: Hepatitis C virus subtype 1a
T2 sequence (whole entry): T1 sequence (whole entry) with Y93N

[11] = Resistance ratio of EC90 for NS5A F28Y mutant in HCV genotype 2a infected in HuH7 replicon cells to EC90 for NS5A in HCV genotype 1a infected in HuH7 replicon cells; format: cell-based
[12] = Resistance ratio of EC90 for NS5A Y93H mutant in HCV genotype 3a infected in HuH7 replicon cells to EC90 for NS5A in HCV genotype 1a infected in HuH7 replicon cells; format: cell-based
[13] = system: Hepatitis C virus subtype 1a; test: Resistance ratio of EC90 for NS3 R155K/V36M double mutant in HCV genotype 1a infected in HuH7 replicon cells to EC90 for NS5A in HCV genotype 1a infected in HuH7 replicon cells; format: cell-based
[14] = Resistance ratio of EC90 for NS5A A30K mutant in HCV genotype 3a infected in HuH7 replicon cells to EC90 for NS5A in HCV genotype 1a infected in HuH7 replicon cells; format: cell-based
[15] = MRT in Wistar Han rat at 300 mg/kg, po by LC/MS method; format: ADME, organism-based; conditions: in vivo; how it was run: as §1
[16] = Resistance ratio of EC90 for NS5A L31M mutant in HCV genotype 2b infected in HuH7 replicon cells to EC90 for NS5A in HCV genotype 1a infected in HuH7 replicon cells; format: cell-based
[17] = target: T1, Nonstructural protein 5A (Hepatitis C virus); test: Inhibition of NS5A L30H mutant in HCV genotype 4a infected in HuH7 replicon cells assessed as decrease in viral replication after 3 days by RT-PCR method; format: cell-based; conditions: Hepatitis C virus subtype 4a
[18] = Half life in Wistar Han rat at 2 mg/kg, iv by LC/MS method; format: ADME, organism-based; conditions: in vivo
How it was run: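 Male Wistar Han rats, two per group, dosed IV at 2 mg/kg in 60% PEG200. Plasma was obtained by centrifuging the blood, and compound concentrations were measured by LC/MS.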

[19] = target: T1, Nonstructural protein 5A (Hepatitis C virus); test: Inhibition of NS5A A30K mutant in HCV genotype 3a infected in HuH7 replicon cells assessed as decrease in viral replication after 3 days by RT-PCR method; format: cell-based; conditions: Hepatitis C virus subtype 3a
[20] = system: Hepatitis C virus subtype 1a; test: Resistance ratio of EC90 for NS5A L31V mutant in HCV genotype 1a infected in HuH7 replicon cells to EC90 for NS5A in HCV genotype 1a infected in HuH7 replicon cells; format: cell-based
[21] = target: T1, Nonstructural protein 5A (Hepatitis C virus); test: Inhibition of NS5A in HCV genotype 4a infected in HuH7 replicon cells assessed as decrease in viral replication after 3 days by RT-PCR method; format: cell-based; conditions: Hepatitis C virus subtype 4a
[22] = system: Hepatitis C virus subtype 1a; test: Resistance ratio of EC90 for NS5A Y93H mutant in HCV genotype 1a infected in HuH7 replicon cells to EC90 for NS5A in HCV genotype 1a infected in HuH7 replicon cells; format: cell-based
[23] = target: T1, Nonstructural protein 5A (Hepatitis C virus); test: Inhibition of NS5A A92P mutant in HCV genotype 1a infected in HuH7 replicon cells assessed as decrease in viral replication after 3 days by RT-PCR method; format: cell-based; conditions: Hepatitis C virus subtype 1a

COC(=O)N[C@H](C(=O)N1CCC[C@H]1c1ncc(-c2cc(F)c3c(c2)O[C@@H](c2ccc(C4CC4)s2)n2c-3cc3cc(-c4cnc([C@@H]5CCCN5C(=O)[C@@H](NC(=O)OC)[C@@H]5CCOC(C)(C)C5)[nH]4)ccc32)[nH]1)C(C)C
Ratio [1]: 15
Cmax [2]: 1060 nM
EC90 [3]: 0.019 nM
Ratio [4]: 2
MRT [5]: 12.4 h
Ratio [6]: < 1
Ratio [7]: 17
EC90 [8]: 0.00034 nM
Ratio [9]: < 1
EC90 [10]: 0.069 nM
Ratio [11]: 16
Ratio [12]: 571
Ratio [13]: < 1
Ratio [14]: 4
MRT [15]: 10.7 h
Ratio [16]: 4
EC90 [17]: 0.072 nM
half-life [18]: 5.4 h
EC90 [19]: 0.018 nM
Ratio [20]: 1
EC90 [21]: 0.006 nM
Ratio [22]: 8
EC90 [23]: 0.00014 nM
